The values that follow come from ChEMBL document CHEMBL3739303, “Targeting the Src Homology 2 (SH2) Domain of Signal Transducer and Activator of Transcription 6 (STAT6) with Cell-Permeable, Phosphatase-Stable Phosphopeptide Mimics Potently Inhibits Tyr641 Phosphorylation and Transcriptional Activity” (J Med Chem, 2015).

Each structure is given as a SMILES string. Activity calls are given as the source filed them. The rule behind the calls is not given here.

For assay [1], the target named is Signal transducer and activator of transcription 3 (Mus musculus) (UniProt P42227). As to the kind of experiment: Inhibition of IL6-induced STAT3 phosphorylation at S727 in CD4+ T lymphocytes isolated from C57BL/6J mouse preincubated for 2 hrs followed by activation with plate-bound anti-CD3/anti-CD28 for 15 mins by Western blot analysis. Background: In western blotting, separated proteins are transferred to a membrane and probed.

The species named for assay [2] is Mus musculus. The assay can be described thus: Inhibition of IL2-induced STAT5 phosphorylation at Y694 in CD4+ T lymphocytes isolated from C57BL/6J mouse at 0.5 to 5 uM preincubated for 2 hrs followed by activation with plate-bound anti-CD3/anti-CD28 and IL2 for 15 mins by Western blot analysis. The class given is cell-based. Put shortly: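 CD4+ T cells from C57BL/6J mice, sorted by AutoMACS; activated 15 min with plate-bound anti-CD3 and/or anti-CD28 with IL-2, IL-6 or IL-4; lysed with protease inhibitors plus 10 mM NaF and 1 mM Na3VO4; Bradford-normalised immunoblots for pSTAT1 (Tyr701), pSTAT5 (Tyr694), pSTAT6 (Tyr641) and total STATs.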

Assay [3] has as its target T1, Signal transducer and activator of transcription 6 (Homo sapiens) (UniProt P42226).
T1 sequence (whole entry): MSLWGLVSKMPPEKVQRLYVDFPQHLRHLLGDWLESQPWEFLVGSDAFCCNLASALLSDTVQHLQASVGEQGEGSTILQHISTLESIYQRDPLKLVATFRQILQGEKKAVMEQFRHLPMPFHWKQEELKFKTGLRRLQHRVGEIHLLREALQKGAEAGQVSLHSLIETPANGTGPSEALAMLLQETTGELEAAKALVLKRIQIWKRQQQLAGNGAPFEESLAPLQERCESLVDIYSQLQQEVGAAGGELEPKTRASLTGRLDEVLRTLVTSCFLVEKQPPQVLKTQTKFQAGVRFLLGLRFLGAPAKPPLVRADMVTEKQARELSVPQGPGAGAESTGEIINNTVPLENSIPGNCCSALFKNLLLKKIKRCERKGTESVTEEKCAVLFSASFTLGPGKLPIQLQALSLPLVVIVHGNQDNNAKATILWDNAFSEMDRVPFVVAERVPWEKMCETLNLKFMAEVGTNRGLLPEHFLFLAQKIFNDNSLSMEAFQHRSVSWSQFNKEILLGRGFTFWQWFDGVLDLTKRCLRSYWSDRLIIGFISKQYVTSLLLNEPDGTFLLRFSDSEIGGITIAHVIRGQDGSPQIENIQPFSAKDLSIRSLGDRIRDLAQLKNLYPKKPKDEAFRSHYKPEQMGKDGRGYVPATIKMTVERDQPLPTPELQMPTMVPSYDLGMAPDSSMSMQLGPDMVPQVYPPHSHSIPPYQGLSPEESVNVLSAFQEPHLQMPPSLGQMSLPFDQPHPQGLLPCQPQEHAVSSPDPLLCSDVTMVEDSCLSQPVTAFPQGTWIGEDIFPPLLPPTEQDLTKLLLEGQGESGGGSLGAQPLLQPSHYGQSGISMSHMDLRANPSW
As to the kind of experiment: Inhibition of IL4-stimulated STAT6 phosphorylation at tyrosine 641 in human Beas-2B cells at 0.025 to 5 uM incubated for 2 hrs followed by stimulation with IL4 for 1 hr by Western blot assay. It is filed as cell-based. The essentials:
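Beas-2B seeded at 3.0 × 10^5 cells/well the day before; prodrugs from DMSO stocks added to final concentrations for 2 h, then IL-4 (2 ng/mL) for 1 h. PBS-washed cells lysed with PMSF, protein by modified Lowry; blots blocked in 3% BSA/TBST, probed for pSTAT6 (Tyr641), stripped and reprobed for total STAT6; ECL on X-ray film.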

Assay [4] deals with RAC-alpha serine/threonine-protein kinase (Homo sapiens) (UniProt P31749). As to the kind of experiment: Inhibition of EGF-induced AKT phosphorylation at S473 in human MDA-MB-468 cells at 5 uM incubated for 2 hrs followed by stimulation with EGF for 1 hr by Western blot assay. It is filed as cell-based.
Assay [5] addresses T1, Signal transducer and activator of transcription 6 (Homo sapiens). As to the kind of experiment: Inhibition of IL4-induced STAT6 phosphorylation in human MDA-MB-468 cells at 0.1 to 5 uM incubated for 2 hrs followed by stimulation with IL4 for 1 hr by Western blot assay. It is filed as cell-based. The essentials:
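MDA-MB-468 breast cancer cells serum-starved, treated with prodrugs, then IL-4 stimulated; pSTAT6 read by Western blot.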

For assay [6] the target is unchanged. The assay can be described thus: Inhibition of IL-13-stimulated STAT6 SH2 domain phosphorylation in human Beas-2B cells assessed as inhibition of CCL26 mRNA expression preincubated for 2 hrs followed by stimulation with IL-13 for 24 hrs by RT-PCR analysis.

Sequence of RAC-alpha serine/threonine-protein kinase (Homo sapiens) (P31749 whole entry): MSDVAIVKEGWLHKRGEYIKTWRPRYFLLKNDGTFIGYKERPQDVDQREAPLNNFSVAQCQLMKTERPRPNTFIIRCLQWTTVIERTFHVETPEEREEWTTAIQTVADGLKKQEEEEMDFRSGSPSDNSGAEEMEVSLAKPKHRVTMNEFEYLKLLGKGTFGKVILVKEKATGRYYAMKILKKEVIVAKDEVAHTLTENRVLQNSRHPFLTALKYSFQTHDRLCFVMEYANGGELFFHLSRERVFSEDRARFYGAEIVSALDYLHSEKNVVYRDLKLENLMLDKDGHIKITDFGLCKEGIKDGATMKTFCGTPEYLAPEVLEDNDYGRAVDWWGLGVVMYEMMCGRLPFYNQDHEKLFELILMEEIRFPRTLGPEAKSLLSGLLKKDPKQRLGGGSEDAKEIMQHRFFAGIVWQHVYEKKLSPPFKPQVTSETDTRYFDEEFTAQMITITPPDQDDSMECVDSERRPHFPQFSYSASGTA
Sequence of Signal transducer and activator of transcription 3 (Mus musculus) (P42227 whole entry): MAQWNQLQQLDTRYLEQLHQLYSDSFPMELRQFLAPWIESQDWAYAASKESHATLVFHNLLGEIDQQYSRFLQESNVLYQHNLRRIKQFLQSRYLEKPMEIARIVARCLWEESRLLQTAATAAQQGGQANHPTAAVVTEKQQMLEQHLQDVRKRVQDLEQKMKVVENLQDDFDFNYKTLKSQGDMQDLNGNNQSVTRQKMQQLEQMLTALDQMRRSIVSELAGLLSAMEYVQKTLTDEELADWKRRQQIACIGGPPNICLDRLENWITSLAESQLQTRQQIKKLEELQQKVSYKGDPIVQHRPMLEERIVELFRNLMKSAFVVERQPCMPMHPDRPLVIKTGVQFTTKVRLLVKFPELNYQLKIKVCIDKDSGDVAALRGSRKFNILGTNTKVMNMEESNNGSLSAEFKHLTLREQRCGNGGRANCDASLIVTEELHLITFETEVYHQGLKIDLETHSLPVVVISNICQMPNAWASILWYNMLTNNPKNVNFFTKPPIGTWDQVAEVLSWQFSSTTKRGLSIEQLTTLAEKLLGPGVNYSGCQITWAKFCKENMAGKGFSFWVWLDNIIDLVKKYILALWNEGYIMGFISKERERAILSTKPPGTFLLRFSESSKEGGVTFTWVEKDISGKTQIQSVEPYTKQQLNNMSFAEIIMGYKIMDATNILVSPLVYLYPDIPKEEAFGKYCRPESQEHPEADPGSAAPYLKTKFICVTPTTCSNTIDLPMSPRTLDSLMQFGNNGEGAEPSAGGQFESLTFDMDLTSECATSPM

As for `C/C(=C\C(=O)N[C@H](C(=O)N1CCC[C@H]1C(=O)N(C)c1ccccc1)C(C)(C)C)c1ccc(C(F)(F)P(=O)(OCOC(=O)C(C)(C)C)OCOC(=O)C(C)(C)C)cc1`, the inhibition result in assay [1] was “inactive”. The inhibition entry in assay [2], in assay [3], in assay [4] and in assay [5] was “Active” throughout. Moreover, the inhibition entry in assay [6] is “Dose-dependent effect”.
